ChEMBL document CHEMBL1140080, “Adamantyl-substituted retinoid-derived molecules that interact with the orphan nuclear receptor small heterodimer partner: effects of replacing the 1-adamantyl or hydroxyl group on inhibition of cancer cell growth, induction of cancer cell apoptosis, and inhibition of SRC homology 2 …” (J Med Chem, 2008)

How the values were obtained:
MDA-MB-231 [1] = assay: Induction of apoptosis in human MDA-MB-231 cells at 1.0 uM after 96 hrs by acridine orange staining; type: functional
Outline: (§1)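 KG-1, HL-60R (24 h) or MDA-MB-231 (96 h) cells in 5% FBS medium attached overnight, then were treated with analogue in Me2SO or vehicle (final 0.1% Me2SO). Apoptotic cells were scored by acridine orange staining on at least three replicates. Tested concentrations were 0.1–5.0 μM, plus 25 μM for KG-1.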

[2] = Induction of apoptosis in human HL60R cells at 0.1 uM after 24 hrs by acridine orange staining; type: functional; outline: as §1
[3] = Induction of apoptosis in human HL60R cells at 1.0 uM after 24 hrs by acridine orange staining; type: functional; outline: as §1
MDA-MB-231 [4] = assay: Induction of apoptosis in human MDA-MB-231 cells at 2.0 uM after 96 hrs by acridine orange staining; type: functional; outline: as §1
[5] = Growth inhibition of HMVE cells after 72 hrs by alamar blue method; type: cell-based; details: Homo sapiens
[6] = Growth inhibition of HMVE cells at 0.5 uM after 72 hrs by alamar blue method; type: cell-based; details: human; for inhibition at 72 h, 0.5 µM: HMVE cells, read-out: GI

## O=C(O)c1ccc2cc(-c3ccc(O)c(C45CC6CC(CC(C6)C4)C5)c3)ccc2c1 [O-DEMETHYLATED ADAPALENE]
MDA-MB-231 [1]
  Activity: 26%
[2]
  Activity: 73%
[3]
  Activity: 98%
MDA-MB-231 [4]
  Activity: 46%

## CCCCC[C@@H]1CC2(c3cc(-c4ccc(/C=C/C(=O)O)cc4)ccc3O)CCC1CC2
[2]
  Activity: 0%
[3]
  Activity: 0%

## O=C(O)c1ccc2cc(-c3cc(C45CC6CC(CC(C6)C4)C5)ccc3O)ccc2c1
MDA-MB-231 [1]
  Activity: 0%

## COc1ccc(C23CC4CC(CC(C4)C2)C3)cc1-c1ccc2cc(C(=O)O)ccc2c1
[3]
  Activity: 0%

## COc1cc(-c2ccc3cc(C(=O)O)ccc3c2)cc(C23CC4CC(CC(C4)C2)C3)c1O
MDA-MB-231 [1]
  Activity: 0%

## CC1C2(c3cc(-c4ccc(/C=C/C(=O)O)cc4)ccc3O)CCC(C2)C1(C)C (stereo not given)
[5]
  IC50: > 500 nM
[2]
  Activity: 2%
[3]
  Activity: 2%
[6]; hmve, 72 h, 0.5 µM
  growth inhibition (GI): 40%

## Cc1cc(C)c(-c2cc(-c3ccc4cc(C(=O)O)ccc4c3C)ccc2O)c(C)c1
[5]
  IC50: > 500 nM
[2]
  Activity: 0%
[3]
  Activity: 0%
[6]
  inhibition at 72 h, 0.5 µM: 17%

## COc1cc(-c2ccc3cc(C(=O)O)ccc3c2)cc(C23CC4CC(CC(C4)C2)C3)c1
MDA-MB-231 [1]
  Activity: 20%

## COc1ccc(-c2ccc3cc(C(=O)O)ccc3c2)cc1C12CC3CC(CC(C3)C1)C2
[2]
  Activity: 3%
[3]
  Activity: 95%

## CC(C)=CCC/C(C)=C\Cc1cc(-c2ccc3cc(C(=O)O)ccc3c2)ccc1O
[3]
  Activity: 0%

## COc1cc(-c2ccc3cc(C(=O)O)ccc3c2C)ccc1O
MDA-MB-231 [1]
  Activity: 5%
[2]
  Activity: -4%
[3]
  Activity: 7%
MDA-MB-231 [4]
  Activity: 7%

## O=C(O)c1ccc2cc(-c3ccc(O)c([C@H]4CCC5CCCC[C@H]5C4)c3)ccc2c1 (stereo not given in full)
[3]
  Activity: 0%

## O=C(O)c1ccc2cc(-c3cc(O)cc(C45CC6CC(CC(C6)C4)C5)c3)ccc2c1
MDA-MB-231 [1]
  Activity: 0%

## O=C(O)/C=C/c1ccc(-c2ccc(O)c(C3C4CC5CC(C4)CC3C5)c2)cc1 (stereo not given)
MDA-MB-231 [1]
  Activity: 20%
[2]
  Activity: 2%
[3]
  Activity: 90%
MDA-MB-231 [4]
  Activity: 47%

## COCCOCOc1ccc(-c2ccc3cc(C(=O)O)ccc3c2)cc1C12CC3CC(CC(C3)C1)C2
[3]
  Activity: 21%

## CC1(C)CCC(C)(C)c2cc(-c3cc(-c4ccc(/C=C/C(=O)O)cc4)ccc3O)ccc21
[3]
  Activity: 0%

## Cc1c(-c2ccc(O)c(-c3ccc4c(c3)C(C)(C)CCC4(C)C)c2)ccc2cc(C(=O)O)ccc12
[5]
  IC50: 600 nM
[2]
  Activity: 0%
[3]
  Activity: 0%
[6]
  inhibition at 72 h, 0.5 µM: 60%

## O=C(O)c1ccc2cc(-c3ccc(O)c([C@@H]4CCC[C@H]5CCCCC54)c3)ccc2c1 (stereo not given in full)
[5]
  IC50: > 500 nM
[3]
  Activity: 0%
[6]
  inhibition at 72 h, 0.5 µM: 10%

## O=C(O)c1ccc2cc(-c3cc(O)c(O)c(C45CC6CC(CC(C6)C4)C5)c3)ccc2c1
MDA-MB-231 [1]
  Activity: 0%

## O=C(O)c1ccc2cc(-c3ccc(O)c([C@@H]4CC[C@@H]5CCCC[C@H]5C4)c3)ccc2c1
[5]
  IC50: > 500 nM
[3]
  Activity: 0%
[6]
  inhibition at 72 h, 0.5 µM: 0%

## CC(c1cc(-c2ccc3cc(C(=O)O)ccc3c2)ccc1O)C12CC3CC(CC(C3)C1)C2 (stereo not given)
[5]
  IC50: > 500 nM
[3]
  Activity: 0%
[6]
  inhibition at 72 h, 0.5 µM: 30%

## O=C(O)/C=C/c1ccc(-c2ccc(O)c(C34CC5CC(CC(C5)C3)C4)c2)cc1 [ADAROTENE]
MDA-MB-231 [1]
  Activity: 53%
[5]
  IC50: 100 nM
[3]
  Activity: 98%
MDA-MB-231 [4]
  Activity: 58%
[6]
  inhibition at 72 h, 0.5 µM: 90%

## COc1cc(-c2ccc3cc(C(=O)O)ccc3c2)ccc1C12CC3CC(CC(C3)C1)C2
[3]
  Activity: 0%

## CC1(C)CCC(C)(C)c2cc(-c3ccc4cc(C(=O)O)ccc4c3)c(CO)cc21
MDA-MB-231 [1]
  Activity: 0%

## O=C(O)c1ccc2cc(-c3ccc(O)c(C4C5CC6CC(C5)CC4C6)c3)ccc2c1 (stereo not given)
[5]
  IC50: > 500 nM
[2]
  Activity: 0%
[3]
  Activity: 0%
[6]
  inhibition at 72 h, 0.5 µM: 35%

## CC(C)(C)c1cc(-c2ccc3cc(C(=O)O)ccc3c2)ccc1O
[5]
  IC50: > 500 nM
[6]
  inhibition at 72 h, 0.5 µM: 10%
